Test results: ChEMBL document CHEMBL4819102, “SAR insights into TET2 catalytic domain inhibition: Synthesis of 2-Hydroxy-4-Methylene-pentanedicarboxylates” (Bioorg Med Chem, 2021)
Activity calls are given as the source filed them. The calls are words filed in the database; no cut-off is given here.

Columns and labels:
[1] = tested on: THP-1; assay: Inhibition of TET in human THP-1 cells assessed as reduction in 5hmc/5mc level at 50 uM incubated for 12 hrs by dot blot analysis relative to control; format: cell-based
Outline: (§1)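 THP1 cells at 0.3x10^6/mL exposed 12 h to ester prodrugs (25, 50, 100 µM) with 100 µM sodium ascorbate. Genomic DNA denatured in NaOH/EDTA at 95 °C, two-fold serial dilutions dot-blotted, probed with anti-5hmC and anti-5mC antibodies, and loading checked by methylene blue. Inhibition taken from the 5hmC/5mC ratio; means of at least three experiments, below 5% reported not detected.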

[2] = tested on: THP-1; assay: Inhibition of TET in human THP-1 cells assessed as reduction in 5hmc/5mc level at 25 uM incubated for 12 hrs by dot blot analysis relative to control; format: cell-based; outline: as §1
[3] = tested on: THP-1; assay: Inhibition of TET in human THP-1 cells assessed as reduction in 5hmc/5mc level at 100 uM incubated for 12 hrs by dot blot analysis relative to control; format: cell-based; outline: as §1
[4] = Inhibition of TET (unknown origin); parameters: species or system Homo sapiens
[5] = target: T1, Methylcytosine dioxygenase TET2 (Homo sapiens, UniProt Q6N021); assay: Inhibition of recombinant human GST-tagged TET2 (1099 to 1936 residues) expressed in Escherichia coli BL21 (DE3)pLysS assessed as reduction in 5hmc level incubated for 2 hrs by ELISA
[6] = target: T1, Methylcytosine dioxygenase TET2; assay: Potency index, ratio of IC50 of NOG to IC50 of compound for inhibition of recombinant human GST-tagged TET2 (1099 to 1936 residues) expressed in Escherichia coli BL21 (DE3)pLysS assessed as reduction in 5hmc level incubated for 2 hrs by ELISA
[7] = target: T2, Methylcytosine dioxygenase TET1 (Homo sapiens, UniProt Q8NFU7); assay: Inhibition of TET1 (unknown origin)
T2 sequence (Q8NFU7 whole entry): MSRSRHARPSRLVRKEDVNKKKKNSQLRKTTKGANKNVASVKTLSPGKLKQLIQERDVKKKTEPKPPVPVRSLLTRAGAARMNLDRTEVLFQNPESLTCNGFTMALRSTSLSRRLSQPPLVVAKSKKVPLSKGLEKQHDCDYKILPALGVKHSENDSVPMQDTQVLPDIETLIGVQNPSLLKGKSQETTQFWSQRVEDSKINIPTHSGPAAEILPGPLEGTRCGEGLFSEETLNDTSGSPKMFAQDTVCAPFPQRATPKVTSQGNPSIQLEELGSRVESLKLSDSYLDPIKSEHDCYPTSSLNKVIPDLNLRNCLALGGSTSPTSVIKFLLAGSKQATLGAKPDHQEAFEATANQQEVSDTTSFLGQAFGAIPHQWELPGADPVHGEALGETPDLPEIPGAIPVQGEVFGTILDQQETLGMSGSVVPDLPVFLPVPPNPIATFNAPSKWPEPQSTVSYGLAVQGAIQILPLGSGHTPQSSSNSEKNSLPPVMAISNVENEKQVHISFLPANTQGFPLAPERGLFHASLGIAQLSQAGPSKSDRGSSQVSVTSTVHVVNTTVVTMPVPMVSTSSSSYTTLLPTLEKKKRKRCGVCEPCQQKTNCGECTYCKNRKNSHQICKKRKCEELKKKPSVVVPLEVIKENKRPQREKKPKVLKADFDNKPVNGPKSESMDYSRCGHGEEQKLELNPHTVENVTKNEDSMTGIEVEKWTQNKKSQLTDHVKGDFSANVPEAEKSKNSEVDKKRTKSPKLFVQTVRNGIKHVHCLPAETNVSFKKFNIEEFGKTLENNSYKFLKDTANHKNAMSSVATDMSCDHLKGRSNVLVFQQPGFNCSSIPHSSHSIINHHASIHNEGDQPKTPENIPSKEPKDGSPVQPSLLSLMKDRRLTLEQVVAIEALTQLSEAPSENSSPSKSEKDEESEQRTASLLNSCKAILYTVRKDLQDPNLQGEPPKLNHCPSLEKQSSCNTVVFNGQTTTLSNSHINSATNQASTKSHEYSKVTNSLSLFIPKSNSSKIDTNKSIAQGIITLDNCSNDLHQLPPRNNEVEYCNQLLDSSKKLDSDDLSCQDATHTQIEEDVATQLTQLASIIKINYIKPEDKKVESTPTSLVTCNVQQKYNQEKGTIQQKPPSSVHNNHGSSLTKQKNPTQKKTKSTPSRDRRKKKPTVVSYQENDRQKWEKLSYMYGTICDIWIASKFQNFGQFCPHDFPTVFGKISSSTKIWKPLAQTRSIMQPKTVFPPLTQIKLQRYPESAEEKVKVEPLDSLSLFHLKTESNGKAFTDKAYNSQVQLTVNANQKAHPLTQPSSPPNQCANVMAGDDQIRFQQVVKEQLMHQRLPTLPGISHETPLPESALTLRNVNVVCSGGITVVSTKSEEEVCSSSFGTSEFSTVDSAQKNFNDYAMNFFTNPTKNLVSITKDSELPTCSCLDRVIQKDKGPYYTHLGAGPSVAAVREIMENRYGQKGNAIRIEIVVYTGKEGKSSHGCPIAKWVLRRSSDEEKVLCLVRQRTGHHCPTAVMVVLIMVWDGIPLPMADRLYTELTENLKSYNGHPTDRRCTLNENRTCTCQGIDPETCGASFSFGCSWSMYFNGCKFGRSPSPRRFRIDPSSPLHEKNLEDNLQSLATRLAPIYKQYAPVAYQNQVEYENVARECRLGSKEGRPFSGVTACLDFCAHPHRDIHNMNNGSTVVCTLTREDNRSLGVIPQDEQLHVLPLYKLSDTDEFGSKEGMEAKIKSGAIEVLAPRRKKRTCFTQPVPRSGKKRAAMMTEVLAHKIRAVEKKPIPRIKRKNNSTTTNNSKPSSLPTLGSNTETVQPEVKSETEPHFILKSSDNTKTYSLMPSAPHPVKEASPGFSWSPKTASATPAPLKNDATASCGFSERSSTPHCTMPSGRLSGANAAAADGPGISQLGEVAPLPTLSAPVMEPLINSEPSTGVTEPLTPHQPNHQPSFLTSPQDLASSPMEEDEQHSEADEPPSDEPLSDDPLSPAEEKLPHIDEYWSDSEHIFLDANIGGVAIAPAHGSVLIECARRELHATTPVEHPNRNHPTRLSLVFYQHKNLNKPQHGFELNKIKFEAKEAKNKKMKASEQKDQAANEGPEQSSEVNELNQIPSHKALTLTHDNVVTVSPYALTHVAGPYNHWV

[8] = target: T3, Methylcytosine dioxygenase TET3 (Homo sapiens, UniProt O43151); assay: Inhibition of TET3 (unknown origin)
[9] = target: T3, Methylcytosine dioxygenase TET3; assay: Inhibition of recombinant human N-terminal Flag-tagged C-terminal His-tagged TET3 (824 to 1795 residues) expressed in Baculovirus infected Sf9 cells assessed as reduction in 5hmc level incubated for 2 hrs by ELISA
[10] = target: T1, Methylcytosine dioxygenase TET2; assay: Binding affinity to human recombinant TET2 (1099 to 1936) catalytic domain assessed as dissociation constant by micro-scale thermophoresis analysis
[11] = target: T1, Methylcytosine dioxygenase TET2; assay: Reversible inhibition of recombinant human GST-tagged TET2 (1099 to 1936 residues) expressed in Escherichia coli BL21 (DE3)pLysS assessed as restoration of enzyme activity in presence of alpha-KG at 20 uM incubated for 2 hrs by ELISA
Outline: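 TET2 catalytic domain (100 nM) preincubated with 12.5 µM inhibitor, then α-KG added at increasing concentrations. Anti-5hmC/HRP detection, TMB read at 450 nm; activity expressed relative.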

[12] = target: T2, Methylcytosine dioxygenase TET1; assay: Inhibition of recombinant human N-terminal Flag-tagged TET1 (1418 to 2136 residues) expressed in Baculovirus infected Sf9 cells assessed as reduction in 5hmc level incubated for 2 hrs by ELISA
[13] = target: T2, Methylcytosine dioxygenase TET1; assay: Inhibition of TET1 (unknown origin) at 10 mM in presence of alpha-KG relative to control
[14] = target: T2, Methylcytosine dioxygenase TET1; assay: Inhibition of TET1 (unknown origin) at 50 mM in presence of alpha-KG relative to control
[15] = target: T1, Methylcytosine dioxygenase TET2; conditions: dose 10.0 mM
[16] = target: T1, Methylcytosine dioxygenase TET2; conditions: dose 50.0 mM

Row | SMILES | inhibition [1] [%] | inhibition [2] [%] | inhibition [3] [%] | other results
1 | COC(=O)/C=C/C(=O)C(=O)OC | 17 | 7 | 34 | –
2 | C=C(CC(O)C(=O)OCC)C(=O)OCC (racemic) | 68 | 55 | 73 | –
3 | C=C(CC(F)C(=O)OCC)C(=O)OCC (racemic) | 11 | 9 | 41 | –
4 | CCOC(=O)C(C)CC(O)C(=O)OCC (racemic) | 14 | < 5 | 41 | –
5 | O=C(O)/C=C/C(=O)O [FUMARIC ACID] | – | – | – | IC50 [4]: 2.4 mM
6 | C=C(CC(Cl)C(=O)OC)C(=O)OC (centres undefined) | 54 | 40 | 66 | –
7 | CCC(CC(=O)C(=O)OC)C(=O)OC (centres undefined) | < 5 | < 5 | < 5 | –
8 | C=C(CC(F)(F)C(=O)OCC)C(=O)OCC | 20 | 12 | 29 | –
9 | C=C(CC(C)O)C(=O)OCC (racemic) | 27 | 15 | 47 | –
10 | COC(=O)CCC(=O)C(=O)OC | < 5 | < 5 | < 5 | –
11 | CC(C)CC(NC(=O)C(=O)O)C(=O)O (centres undefined) | – | – | – | IC50 [4]: 0.0181 mM
12 | O=C(O)CC[C@H](O)C(=O)O | – | – | – | IC50 [4]: 3.6 mM
13 | COC(=O)C(=O)CC(C)C(=O)OC (centres undefined) | < 5 | < 5 | < 5 | –
14 | CCOC(=O)C(=O)CC1(C(=O)OCC)CC1 | 29 | 19 | 33 | –
15 | C=C(C[C@@H](O)C(=O)O)C(=O)O | – | – | – | IC50 [5]: 11 µM; Ratio IC50 [6]: 2
16 | O=C(C[C@@H](O)CCc1ccc(O)c(O)c1)O[C@@H]1Cc2c(O)cc(O)cc2C[C@@H]1c1ccc(O)c(O)c1 | – | – | – | IC50 [7]: 3.48 µM; IC50 [8]: 2310 nM
17 | C=C(CC(O)C(=O)O)C(=O)O (centres undefined) | – | – | – | IC50 [9]: 8.8 µM; Kd [10]: 300 nM; Ratio IC50 [6]: 2; inhibition [11]: Active; IC50 [12]: 1500 nM
18 | O=C(O)/C=C/C(=O)C(=O)O | – | – | – | IC50 [5]: 107 µM

Row | SMILES | inhibition [1] [%] | inhibition [2] [%] | inhibition [3] [%] | other results
19 | C=C(C[C@H](O)C(=O)O)C(=O)O | – | – | – | IC50 [5]: 10.5 µM; Ratio IC50 [6]: 2
20 | COC(=O)CCC(O)C(=O)OC (centres undefined) | 18 | 9 | 29 | –
21 | COC(=O)/C=C/C(=O)OC | 21 | < 5 | 33 | –
22 | O=C(O)CC[C@@H](O)C(=O)O | – | – | – | inhibition [13]: 28%; inhibition [14]: 47%; inhibition [15]: 33%; IC50 [4]: 6.4 mM; inhibition [16]: 83%
23 | COC(=O)CNC(=O)C(=O)OC | 62 | 56 | 64 | –
24 | C=C(CC(C)(O)C(=O)OCC)C(=O)OCC (racemic) | 71 | 54 | 80 | –
25 | O=C(O)CNC(=O)C(=O)O [N-OXALYLGLYCINE] | – | – | – | IC50 [4]: 0.08 mM
26 | O=C(O)CCC(=O)O [SUCCINIC ACID] | – | – | – | IC50 [4]: 2.8 mM
27 | C=C(CC(O)(CC)C(=O)OCC)C(=O)OCC (racemic) | 45 | 29 | 48 | –
28 | C=C(CC(O)(C(=O)OCC)C(F)(F)F)C(=O)OCC (racemic) | 67 | 49 | 79 | –
29 | CCOC(=O)C(C)CC(F)(F)C(=O)OCC (centres undefined) | 9 | 14 | 22 | –
30 | CCOC(=O)C(O)CC1(C(=O)OCC)CC1 (racemic) | < 5 | < 5 | < 5 | –
31 | C=C(CCC(=O)OC)C(=O)OC | 7 | < 5 | 22 | –
32 | C=C(CC(O)(C(=O)OCC)C(C)C)C(=O)OCC (racemic) | 37 | 17 | 43 | –
33 | C=C(CC(=O)C(=O)OCC)C(=O)OCC | 27 | < 5 | 44 | –
34 | COC(=O)CCC(=O)OC | 7 | < 5 | 15 | –
35 | C=C(NC(C)=O)C(=O)OC | < 5 | < 5 | < 5 | –
